Measured values of several laboratories.
Protocols differ between the studies behind these lines.
CNR2: Cannabinoid receptor 2 (CNR2, Homo sapiens, UniProt P34972)
F10: Coagulation factor X (F10, Homo sapiens, UniProt P00742)
CASR: Extracellular calcium-sensing receptor (CASR, Homo sapiens, UniProt P41180)

CNC(C)Cc1ccc2c(c1)OCO2 (stereo not shown)  Ki (Solute carrier family 22 member 2 (SLC22A2, Homo sapiens, UniProt O15244); transporter uptake; inhibitor): 1900 nM
CCC(CC)(NC(=O)c1ccc(C2CC2)c(Cc2ccc(F)cc2)n1)C(=O)NCCOCCOCCNC(=O)c1ccc2c(c1)C1(OC2=O)c2ccc(N(C)C)cc2[Si](C)(C)c2cc(N(C)C)ccc21  Ki (CNR2; ligand displacement; radioligand; cell membranes): 676 nM
CC(=O)N[C@H]1C/C=C/COc2ccc(cc2)C[C@@H](C(=O)N[C@@H](CCCNC(=N)N)C(=O)c2nc3ccccc3s2)NC(=O)[C@H](CC(C)C)NC1=O  IC50 (F10; enzyme activity; inhibitor; absorbance; with preincubation): 8810 nM
CC(C)C[C@@H]1NC(=O)[C@H](C(C)(C)C)NC(=O)[C@H](Cc2ccc(O)cc2)NC(=O)[C@@H]2CCCN2C(=O)[C@H](CCCCN)NC(=O)[C@H](CCCNC(=N)N)NC1=O  Ki (Neurotensin receptor type 1 (Ntsr1, Rattus norvegicus, UniProt P20789); ligand displacement; flow cytometry): > 100000 nM
C=C1CC/C=C(\C)CC[C@@H]2[C@@H]1CC2(C)C  Ki (CNR2; ligand displacement; radioligand; cell membranes): > 10000 nM
CC(=O)N[C@H]1Cc2ccc(cc2)OCCCC[C@@H](C(=O)N[C@@H](CCCNC(=N)N)C(=O)c2nc3ccccc3s2)NC(=O)[C@H](CC(C)C)NC1=O  IC50 (F10; enzyme activity; inhibitor; absorbance; with preincubation): 2650 nM
CC(NCc1cccc(-n2cccn2)c1)c1csc2ccccc12 (stereo not shown)  EC50 (CASR; G protein activation; agonist; BRET): 444 nM
CNC(=O)c1ccc(-c2cnn3ccc(C(=O)N(C)c4ccc(Cl)c(C(=O)O)c4)cc23)cc1  IC50 (Histamine H3 receptor (HRH3, Homo sapiens, UniProt Q9Y5N1); cell-free assay): > 30000 nM
CCCCCc1cc(O)c2c(c1)OC(C)(C)[C@@H]1CC[C@@H](C)C=C21  Ki (CNR2; ligand displacement; radioligand; cell membranes): 28 nM
C[C@@H](NCCCc1cccc(C(F)(F)F)c1)c1cccc2ccccc12  EC50 (CASR; G protein activation; agonist; BRET): 71 nM
